Measured values published in ChEMBL document CHEMBL5724801, “EUbOPEN Chemogenomics Library - Multiplex” (2024).
Where “and” joins values, the source holds several entries; their conditions need not be identical. Identical values can stand only once.

System: HEK-293T
Experiment: Multiplex assay against HEK293T
Type: toxicity, cell-based
Settings: human
Method in brief: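 On a CQ1 microscope at 37°C and 5% CO2, live cells were imaged after compound addition. They had been stained at seeding with Hoechst33342, BioTracker Green Microtubule Cytoskeleton Dye, MitoTracker Red and Annexin V Alexa Fluor 680. CellPathfinder machine-learning gating assigned cells to Hoechst high-intensity objects or normal cells, normal cells to healthy, pyknosed or fragmented nuclei, and pyknosed cells to mitotic or apoptotic. Tubulin, mitochondrial-mass and membrane-permeability phenotypes are per cents of healthy-nucleus cells.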

[1] = 12 h, 1 µM, compound concentration 1 uM
[2] = 12 h, 10 µM, compound concentration 10 uM
[3] = 24 h, 1 µM, compound concentration 1 uM
[4] = 24 h, 10 µM, compound concentration 10 uM
[5] = 48 h, 1 µM, compound concentration 1 uM
[6] = 48 h, 10 µM, compound concentration 10 uM

Cl.Cl.N#Cc1ccc(O[C@@H]2c3ccccc3C[C@H]2N2CCC[C@@H](N)C2)c(Cl)c1
Population Apoptotic (%) [1]: 8.75% and 10.31% | Population Fragmented Nuclei (%) [1]: 2.35% and 6.14% | Population Hoechst High Intensity Objects (%) [1]: 0% | Population Membrane Permeable-Phenotype (%) [1]: 1.16% and 0% | Population Mitochondria Different-Phenotype (%) [1]: 36.63% and 30% | Population Mitotic Cells (%) [1]: 91.25% and 89.69% | Population Normal (%) [1]: 100% | Population Pyknosed Nuclei (%) [1]: 47.06% and 85.09% | Population Tubulin-Different-Phenotype (%) [1]: 26.16% and 50% | Total Cell Count [1]: 340 and 114 | Population Apoptotic (%) [2]: 22.15% and 32.8% | Population Fragmented Nuclei (%) [2]: 4.33% and 4.76% | Population Healthy Nuclei (%) [2]: 27.27% and 10.2% | Population Hoechst High Intensity Objects (%) [2]: 0.86% and 0% | Population Membrane Permeable-Phenotype (%) [2]: 0% and 13.33% | Population Mitochondria Different-Phenotype (%) [2]: 28.57% and 33.33% | Population Mitotic Cells (%) [2]: 77.85% and 67.2% | Population Normal (%) [2]: 99.14% and 100% | Population Pyknosed Nuclei (%) [2]: 68.4% and 85.03% | Population Tubulin-Different-Phenotype (%) [2]: 71.43% and 93.33% | Total Cell Count [2]: 233 and 147 | Population Apoptotic (%) [3]: 26.62% and 47.67% | Population Fragmented Nuclei (%) [3]: 1.19% and 8.11% | Population Hoechst High Intensity Objects (%) [3]: 0.2% and 0% | Population Membrane Permeable-Phenotype (%) [3]: 2.03% and 0% | Population Mitochondria Different-Phenotype (%) [3]: 30.14% and 50% | Population Mitotic Cells (%) [3]: 73.38% and 52.33% | Population Normal (%) [3]: 99.8% and 100% | Population Pyknosed Nuclei (%) [3]: 30.5% and 77.48% | Population Tubulin-Different-Phenotype (%) [3]: 42.9% and 56.25% | Population Apoptotic (%) [4]: 63.58% and 76.03% | Population Fragmented Nuclei (%) [4]: 3.91% and 5.04% | Population Hoechst High Intensity Objects (%) [4]: 1.16% and 0% | Population Membrane Permeable-Phenotype (%) [4]: 1.05% and 9.09% | Population Mitochondria Different-Phenotype (%) [4]: 72.63% and 63.64% | Population Mitotic Cells (%) [4]: 36.42% and 23.97% | Population Normal (%) [4]: 98.84% and 100% | Population Pyknosed Nuclei (%) [4]: 58.98% and 87.05% | Population Tubulin-Different-Phenotype (%) [4]: 93.68% and 90.91% | Total Cell Count [4]: 259 and 139 | Population Fragmented Nuclei (%) [5]: 2.55% and 7.63% | Population Healthy Nuclei (%) [5]: 83.85% and 39.83% | Population Hoechst High Intensity Objects (%) [5]: 0.11% and 0% | Population Membrane Permeable-Phenotype (%) [5]: 7.35% and 0% | Population Mitochondria Different-Phenotype (%) [5]: 44.61% and 70.21% | Population Mitotic Cells (%) [5]: 90.62% and 66.13% | Population Normal (%) [5]: 99.89% and 100% | Population Apoptotic (%) [6]: 63.04% and 79.59% | Population Fragmented Nuclei (%) [6]: 2.57% and 5.97% | Population Healthy Nuclei (%) [6]: 58% and 20.9% | Population Hoechst High Intensity Objects (%) [6]: 1.69% and 0.74% | Population Membrane Permeable-Phenotype (%) [6]: 1.48% and 7.14% | Population Mitochondria Different-Phenotype (%) [6]: 95.07% and 92.86% | Population Mitotic Cells (%) [6]: 36.96% and 20.41% | Population Normal (%) [6]: 98.31% and 99.26% | Population Pyknosed Nuclei (%) [6]: 39.43% and 73.13% | Population Tubulin-Different-Phenotype (%) [6]: 30.05% and 89.29% | Total Cell Count [6]: 356 and 135
